High-throughput results (PubChem BioAssay)
Tb hexokinase: Trypanosoma brucei hexokinase 1 inhibitors, primary screen, biochemical, G6PDH-coupled NADH absorbance, MLSCN library. recombinant TbHK1, G6PDH-coupled NADH A340. inhibition, % at 10 µM. 220,000 compounds, 0.11% hits;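 active means inhibition of 50% or more in the single-dose primary screen; inactive means inhibition below 50%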
PGE2 EP2 inh: human EP2 receptor antagonists, primary screen, TR-FRET cAMP, C6 glioma cells. Prostaglandin E2 receptor EP2 subtype (Homo sapiens), P43116. 260,000 compounds, 0.52% hits. C6 glioma cells expressing human EP2; cells stimulated with saturating PGE2. inhibition, % at 25 µM;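 active means percent inhibition above 40 after rounding to a whole number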;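 further: rat C6 glioma host cells with rolipram phosphodiesterase inhibitor present; the protocol text gives 20 µM as final concentration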
PHOSPHO1 block: PubChem AID 1565. recombinant PHOSPHO1, absorbance phosphatase assay. inhibition, % at 13.3 µM. 290,000 compounds, 1.1% hits; in the data active means inhibition above about 60%
HKDC1 inhibitor: HKDC1 hexokinase inhibitors, primary screen, biochemical, fluorescence, uHTS; Q2TB90; inhibition, % at 20 µM; recombinant HKDC1, G6PDH/diaphorase resazurin coupled fluorescence; 340,000 compounds, 0.16% hits;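 active means inhibition above about 35% when tested at 20 µM, limit read from the data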;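 further: plate controls were DMSO wells with enzyme for no effect and DMSO wells lacking enzyme for full effect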
Target sequence (Q2TB90 whole entry, looked up): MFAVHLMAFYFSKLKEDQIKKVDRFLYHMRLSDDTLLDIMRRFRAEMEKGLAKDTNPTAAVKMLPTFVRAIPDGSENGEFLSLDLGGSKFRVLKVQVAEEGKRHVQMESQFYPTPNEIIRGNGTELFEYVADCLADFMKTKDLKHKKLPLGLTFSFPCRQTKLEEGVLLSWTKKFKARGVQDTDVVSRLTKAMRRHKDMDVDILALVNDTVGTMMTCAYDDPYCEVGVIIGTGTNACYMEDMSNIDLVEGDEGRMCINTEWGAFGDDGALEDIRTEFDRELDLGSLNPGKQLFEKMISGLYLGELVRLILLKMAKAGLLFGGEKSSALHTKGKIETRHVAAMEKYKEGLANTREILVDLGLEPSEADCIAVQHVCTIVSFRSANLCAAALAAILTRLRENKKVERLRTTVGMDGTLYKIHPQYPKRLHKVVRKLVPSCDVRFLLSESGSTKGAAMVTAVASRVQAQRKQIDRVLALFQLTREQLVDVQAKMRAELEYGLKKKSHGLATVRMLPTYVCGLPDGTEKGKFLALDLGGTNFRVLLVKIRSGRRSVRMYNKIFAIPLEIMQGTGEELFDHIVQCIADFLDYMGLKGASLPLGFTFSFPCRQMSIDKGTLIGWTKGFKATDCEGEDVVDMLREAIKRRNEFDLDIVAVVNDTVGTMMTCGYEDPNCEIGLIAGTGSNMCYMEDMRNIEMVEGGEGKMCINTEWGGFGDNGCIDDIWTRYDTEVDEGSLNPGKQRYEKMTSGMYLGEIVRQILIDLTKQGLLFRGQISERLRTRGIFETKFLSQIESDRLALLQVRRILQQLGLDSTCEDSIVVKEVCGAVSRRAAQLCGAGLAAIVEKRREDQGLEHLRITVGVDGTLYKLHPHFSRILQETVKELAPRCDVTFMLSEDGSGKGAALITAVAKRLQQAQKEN
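Test system: Recombinant HKDC1 (HK5) hexokinase enzyme, produced in-house | Input: HKDC1 at 5 µg/mL | Buffer or medium: Tris pH 8.0 buffer with MgCl2, Tween-20, BSA, BME | Schedule: 90 min reaction incubation at room temperature, dark | Technique: Resazurin-to-resorufin fluorescence via G6PDH and diaphorase coupling, 525/613 nm | Controls: DMSO wells with and without enzyme mix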
PfGluPho inh: PfG6PD enzyme inhibitors, primary screen, biochemical, fluorescence intensity, uHTS. glucose-6-phosphate dehydrogenase-6-phosphogluconolactonase (Plasmodium falciparum 3D7). PfGluPho enzyme, NADPH resazurin-diaphorase fluorescence. inhibition, % at 20 µM. 350,000 compounds, 0.78% hits;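 active means inhibition reaching at least a set limit at 20 µM in the primary screen, cut at about 59% in these data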;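 further: 0% = DMSO wells with substrate and 100% = DMSO wells lacking glucose-6-phosphate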
EP2 modulator: EP2 receptor modulators, cAMP readout, primary screen, cell-based, HTRF cAMP, PGE2 stimulation. 260,000 compounds, 0.83% hits. induction, % at 25 µM. EP2-expressing cells, cAMP HTRF FRET, PGE2 co-stimulation. Prostaglandin E2 receptor EP2 subtype (Homo sapiens), P43116;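 active means compounds whose cAMP rise, as percent of the full-agonist control response, exceeds 60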;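 further: rat C6 glioma line stably carrying human EP2 under a CMV promoter; the protocol text gives 20 µM as final concentration; 100% = response of wells given 1 µM PGE2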
EP2 cAMP induct: cAMP induction in EP2, EP4, beta2-AR and parental cells, confirmation, counter-screen for EP2 modulator project, cell-based, five parallel assays, C6 glioma, HEK293. cAMP HTRF induction; plus low (about EC15) PGE2 agonist. shares compounds with EP2 modulator. calls only at 20 µM (by protocol). 1,300 compounds, 47% hits;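 active means cAMP induction above 50% in the main assay while under 30% in all four parallel counter assays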;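 further: rat C6 glioma cells stably expressing human EP2 receptor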
* marks the source's active call; other numbers are inactive results; i = inactive; · = no result shown; + = active, no number; ! = not confirmed by another sample. Compounds with a hit are over-represented: about 2.5% of the library has one in this group of screens.

SMILES	Tb hexokinase	PGE2 EP2 inh	PHOSPHO1 block	HKDC1 inhibitor	PfGluPho inh	EP2 modulator	EP2 cAMP induct
Cc1cc2cc3c(cc2n2c(SCC(=O)NNC(=O)C(C)C)nnc12)OCCO3	·	14	·	·	·	-7	·
CCn1c2ccc(OC)cc2c2nc3ccccc3nc21	-8	5	-11	10	34	56	i
CCN=C1SC(C(=O)Nc2cccc(C)c2)CC(=O)N1CC (stereo not given)	-6	7	10	-5	3	34	·
COc1ccc(C2=NN(CC(=O)N(C)C)C(=O)c3cc4sccc4n3C2)cc1	·	·	·	·	·	-2	·
C[n+]1ccccc1S(=O)(=O)[O-]	·	9	·	·	·	-40	·
CCOC(=O)N1CCC(=C2c3ccc(Cl)cc3CCc3cccnc32)CC1	-8	10	74*!	8	11	53	i
CCCn1c(SCC(=O)Nc2sc(C)c(C)c2C(=O)OCC)nc2c1c(=O)n(C)c(=O)n2C	2	11	-6	-6	-7	52	i
COC(=O)c1sc2nc(N3CCCCC3)c3c(c2c1N)CCCC3	-23	17	20	3	5	74*	i
Cc1ccccc1CSCC(=O)Nc1ccccc1-c1ccccc1	7	0	-15	1	-4	81*	+
COC(=O)c1c(NC(=O)Cc2cccs2)sc(C)c1C	-5	6	38	-3	-2	56	i
CCOc1cc(S(=O)(=O)NCCc2ccccc2C)c(OCC)cc1-n1cnnn1	-7	3	-23	0	-14	40	·
CCCSc1ncnc2sc(C)c(C)c12	-2	5	19	-3	-14	53	i
O=c1cc(N2CCCCC2)c(-c2ccccc2)nn1Cc1c(Cl)cccc1Cl	7	2	16	3	-12	80*	+
CCC1c2cccn2CCN1Cc1ccc(OCC(=O)N2CCOCC2)cc1 (stereo not given)	·	0	·	·	·	-7	·
CCOC(=O)c1c(NC(=O)c2ccoc2C)sc(C(=O)N(C)C)c1C	-18	13	15	-1	6	54	i
CC[C@H](C)C(=O)O[C@H]1C[C@@H](C)C=C2C=C[C@H](C)[C@H](CC[C@@H]3C[C@@H](O)CC(=O)O3)[C@H]21	-6	10	-21	-2	25	33	i
CCOC(=O)c1cnn(-c2nc(-c3ccc(F)cc3)cs2)c1C(F)(F)F	-5	8	20	3	25	65*	i
O=C(CSc1cc(Cl)ccc1Cl)NC1CCCc2ccccc21 (stereo not given)	31	7	-11	9	-10	-6	·
O=C1C2C3c4ccccc4C(c4ccccc43)C2c2nc3ccccc3n21 (stereo not given)	0	13	-10	1	23	74*	+
CC(C)OC(=O)c1c(NC(=O)c2cccs2)sc2c1CCCC2	-5	6	1	-2	-16	54	+
CCn1cc(C(=O)N2CCCC(c3ncncc3-c3ccncc3)C2)cn1 (stereo not given)	·	·	·	·	·	-15	·
O=c1[nH]c2ccc(Cl)cc2c(-c2ccccc2)c1N1CCOCC1	0	5	70*	0	-5	69*	i
Cc1ccc2nc(N3CCC(C(=O)O)CC3)nc(-c3ccccc3)c2c1	0	13	29	12	-31	91*	i
O=C1C2C(c3ccccc3)C=CC(c3ccccc3)C2C(=O)N1c1ccncc1 (stereo not given)	-4	1	28	-1	-5	65*	i
O=C(COC(=O)c1ccc(S(=O)(=O)N2CCCC2)cc1)Nc1ccc(F)cc1F	-4	4	48	-6	-5	87*	i
CC1(C)CN=C(N(C(=O)Nc2ccccc2)c2ccccc2F)S1	8	5	12	5	11	43	·
O=C(CSc1nnc(-c2ccccc2O)o1)Oc1ccc(Br)cc1	2	3	26	11	1	7	·
